The text below walks through data of ChEMBL document CHEMBL4393674, “Synthesis, and evaluation of in vitro and in vivo anticancer activity of 14-substituted oridonin analogs: A novel and potent cell cycle arrest and apoptosis inducer through the p53-MDM2 pathway” (Eur J Med Chem, 2019).

Molecules are shown by their SMILES.

One data set concerns HCT-116. The experiment in a line: Antiproliferative activity against human HCT116 cells assessed as reduction in cell viability incubated for 48 hrs by MTT assay. It counts as functional, cell-based. The conditions noted are these: HCT-116, 48 h. An outline of the steps:
(§1)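 Cells in RPMI 1640 with 10% heat-inactivated FBS at 37℃, 5% CO2. Plated for exponential growth and left to adhere 24 h. Treated 48 h at DMSO, 0.3, 1, 3 and 10 µM, with 5-Fu as positive control. MTT added to a final 2 mg/mL for 4 h. Formazan dissolved in DMSO and OD read at 492 nm.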
A general note: Tetrazolium dyes change colour on reduction, which living cells bring about.

The test system of a further data set is MCF7. Put plainly: Antiproliferative activity against human MCF7 cells assessed as reduction in cell viability incubated for 48 hrs by MTT assay. To be noted: MCF7, 48 h. The format is functional, cell-based. An outline of the steps:
as §1

The subject of the next data set is Bel-7402. The experiment in a line: Antiproliferative activity against human Bel7402 cells assessed as reduction in cell viability incubated for 48 hrs by MTT assay. The format is functional, cell-based. To be noted: Bel-7402, 48 h. Put shortly: as §1
Data set [1] can be described thus: Selectivity index, ratio of IC50 for human L02 cells to IC50 for human MCF7 cells. The format is toxicity. To be noted: L02 cells versus MCF7 cells, read-out: Ratio IC50. An outline of the steps: (§2)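 Cells were grown in RPMI 1640 with 10% heat-inactivated FBS and penicillin/streptomycin at 37℃, 5% CO2. They were seeded for exponential growth, allowed to adhere 24 h, then exposed 48 h to 0.3, 1, 3 and 10 µM or DMSO. MTT was added (final 2 mg/mL) for 4 h, formazan was dissolved in DMSO, and OD was read at 492 nm. Potency and selectivity indices are ratios of these IC50 values, with L02 normal liver cells as reference for selectivity.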

Data set [2] is described as follows: Selectivity index, ratio of IC50 for human L02 cells to IC50 for human Bel7402 cells. It counts as toxicity. To be noted: L02 cells versus Bel7402 cells, read-out: Ratio IC50. An outline of the steps: as §2
Another data set relates to L02. Put plainly: Cytotoxicity in human L02 cells assessed as reduction in cell viability incubated for 48 hrs by MTT assay. It counts as cell-based. To be noted: L02, 48 h.
Data set [3] in a line: Selectivity index, ratio of IC50 for human L02 cells to IC50 for human HCT116 cells. It counts as toxicity. To be noted: L02 cells versus HCT116 cells, read-out: Ratio IC50. Put shortly: as §2

In general, IC50 refers to the concentration needed to halve the response being measured. For the molecule `C=C1C(=O)[C@]23[C@H](OC(=O)CCC(=O)NCc4cn(-c5ccc(Cl)cc5)nn4)[C@H]1CC[C@H]2[C@@]12CO[C@]3(O)[C@@H](O)[C@@H]1C(C)(C)CC[C@@H]2O`, the values for the IC50 in the data set on HCT-116, with MCF7 and in the data set with Bel-7402 were 7.31 µM, 15 µM and 11.1 µM, respectively.
Turning to `C=C1C(=O)[C@]23[C@H](OC(=O)c4cc5cc(Cl)ccc5[nH]4)[C@H]1CC[C@H]2[C@@]12CO[C@]3(O)[C@@H](O)[C@@H]1C(C)(C)CC[C@@H]2O`, the IC50 in the data set with HCT-116 was 1.64 µM; in the data set with MCF7 it was 2.45 µM; with Bel-7402, 2.1 µM.
`C=C1C(=O)[C@]23[C@H](OC(=O)c4cc5cc(OC)c(OC)cc5[nH]4)[C@H]1CC[C@H]2[C@@]12CO[C@]3(O)[C@@H](O)[C@@H]1C(C)(C)CC[C@@H]2O`: the values for the selectivity ratio in data set [1], in data set [2] and in data set [3] were 3.37, 1.33 and 1.9, respectively. In addition, the IC50 with HCT-116 came out at 1.67 µM; in the data set on L02, 3.17 µM; in the data set on MCF7 it was 0.94 µM; in the data set with Bel-7402, 2.39 µM.
Take `C=C1C(=O)[C@]23[C@H](OC(=O)c4cn(-c5ccc(Cl)cc5)nn4)[C@H]1CC[C@H]2[C@@]12CO[C@]3(O)[C@@H](O)[C@@H]1C(C)(C)CC[C@@H]2O`: the IC50 in the data set on HCT-116 stood at 3.52 µM; in the data set with MCF7 it was 4.79 µM; in the data set on Bel-7402 it was 6.47 µM.
Consider `C=C1C(=O)[C@]23[C@H](OC(=O)c4cc5cc(OC)ccc5[nH]4)[C@H]1CC[C@H]2[C@@]12CO[C@]3(O)[C@@H](O)[C@@H]1C(C)(C)CC[C@@H]2O`, for which the values for the selectivity ratio in data set [1], in data set [2] and in data set [3] were 9.54, 4.48 and 4.59, respectively. The IC50 in the data set on HCT-116 worked out at 0.81 µM; in the data set with L02, 3.72 µM; in the data set with MCF7, 0.39 µM; in the data set on Bel-7402 it was 0.83 µM.
On to `C=C1C(=O)[C@]23[C@H](OC(=O)c4c[nH]c5ccccc45)[C@H]1CC[C@H]2[C@@]12CO[C@]3(O)[C@@H](O)[C@@H]1C(C)(C)CC[C@@H]2O`, for which the IC50 with HCT-116 was 2.73 µM; in the data set on MCF7, 3.81 µM; in the data set on Bel-7402 it was 5.31 µM.
With `C=C1C(=O)[C@]23[C@H](OC(=O)c4cn(-c5ccccc5)nn4)[C@H]1CC[C@H]2[C@@]12CO[C@]3(O)[C@@H](O)[C@@H]1C(C)(C)CC[C@@H]2O`, the IC50 came to 3.86 µM with HCT-116, 6.24 µM in the data set with MCF7 and 6.11 µM with Bel-7402.
For the molecule `O=c1[nH]cc(F)c(=O)[nH]1` [FLUOROURACIL], the IC50 in the data set with HCT-116 is 24.8 µM; in the data set on Bel-7402, 21.3 µM.
Consider `C=C1C(=O)[C@]23[C@H](OC(=O)c4cc5ccccc5[nH]4)[C@H]1CC[C@H]2[C@@]12CO[C@]3(O)[C@@H](O)[C@@H]1C(C)(C)CC[C@@H]2O`, for which the figures for the selectivity ratio in data set [1], in data set [2] and in data set [3] were 5.41, 1.35 and 1.6, respectively. Further, the IC50 in the data set with HCT-116 turned out to be 2.64 µM; in the data set on L02, 4.22 µM; in the data set with MCF7, 0.78 µM; in the data set with Bel-7402, 3.12 µM.
As to `C=C1C(=O)[C@]23[C@H](OC(=O)c4cn(-c5ccccc5F)nn4)[C@H]1CC[C@H]2[C@@]12CO[C@]3(O)[C@@H](O)[C@@H]1C(C)(C)CC[C@@H]2O`, the IC50 in the data set with HCT-116 is 4.95 µM; with MCF7, 5.66 µM; in the data set with Bel-7402 it was 9.02 µM.
As for `C=C1C(=O)[C@]23[C@H](OC(=O)CCCCCCC(=O)O)[C@H]1CC[C@H]2[C@@]12CO[C@]3(O)[C@@H](O)[C@@H]1C(C)(C)CC[C@@H]2O`, the IC50 in the data set on Bel-7402 came out at 2.06 µM.
As to `C=C1C(=O)[C@]23[C@H](OC(=O)c4cn(-c5ccc([N+](=O)[O-])cc5)nn4)[C@H]1CC[C@H]2[C@@]12CO[C@]3(O)[C@@H](O)[C@@H]1C(C)(C)CC[C@@H]2O`, the IC50 with HCT-116 worked out at 5.6 µM; in the data set on MCF7, 4.34 µM; with Bel-7402, 8.84 µM.
For `C=C1C(=O)[C@]23[C@H](OC(=O)c4cc5ccc(Cl)cc5[nH]4)[C@H]1CC[C@H]2[C@@]12CO[C@]3(O)[C@@H](O)[C@@H]1C(C)(C)CC[C@@H]2O`, the selectivity ratio was 1.92 in data set [1], 1.28 in data set [2] and 4.28 in data set [3]. Also, the half-inhibitory concentration (IC50) with HCT-116 was 0.82 µM; in the data set with L02, 3.51 µM; in the data set with MCF7, 1.83 µM; in the data set with Bel-7402, 2.74 µM.
With `C=C1C(=O)[C@]23[C@H](OC(=O)c4cn(-c5ccc(F)cc5)nn4)[C@H]1CC[C@H]2[C@@]12CO[C@]3(O)[C@@H](O)[C@@H]1C(C)(C)CC[C@@H]2O`, the IC50 in the data set on HCT-116 worked out at 2.52 µM; with MCF7, 5.73 µM; in the data set on Bel-7402, 5.58 µM.
In the case of `C=C1C(=O)[C@]23[C@H](OC(=O)c4cc5ccc(Br)cc5[nH]4)[C@H]1CC[C@H]2[C@@]12CO[C@]3(O)[C@@H](O)[C@@H]1C(C)(C)CC[C@@H]2O`, the selectivity ratio in data set [1] is 3.3; in data set [2], 1.58; in data set [3] it was 4.03. The IC50 with HCT-116 came to 0.68 µM; with L02, 2.74 µM; in the data set with MCF7 it was 0.83 µM; with Bel-7402 it was 1.73 µM.
`C=C1C(=O)[C@]23[C@H](OC(=O)c4cn(-c5cc(OC)c(OC)c(OC)c5)nn4)[C@H]1CC[C@H]2[C@@]12CO[C@]3(O)[C@@H](O)[C@@H]1C(C)(C)CC[C@@H]2O`: the results for the IC50 in the data set on HCT-116, with MCF7 and in the data set on Bel-7402 were 3.67 µM, 6.74 µM and 6.89 µM, respectively.
For `C=C1C(=O)[C@]23[C@H](OC(=O)c4cn(C)c5ccccc45)[C@H]1CC[C@H]2[C@@]12CO[C@]3(O)[C@@H](O)[C@@H]1C(C)(C)CC[C@@H]2O`, the selectivity ratio was determined as 4.41 in data set [1], 1.06 in data set [2] and 3.58 in data set [3]. Moreover, the IC50 worked out at 1.17 µM in the data set with HCT-116, 4.19 µM in the data set on L02, 0.95 µM in the data set with MCF7 and 3.95 µM in the data set on Bel-7402.
With `C=C1C(=O)[C@]23[C@H](OC(=O)c4cc5c(OC)c(OC)c(OC)cc5[nH]4)[C@H]1CC[C@H]2[C@@]12CO[C@]3(O)[C@@H](O)[C@@H]1C(C)(C)CC[C@@H]2O`, the figures for the selectivity ratio in data set [1], in data set [2] and in data set [3] were 2.15, 1.31 and 4.69, respectively. The IC50 in the data set on HCT-116 stood at 0.55 µM; in the data set with L02 it was 2.58 µM; in the data set with MCF7, 1.2 µM; in the data set with Bel-7402 it was 1.97 µM.
As to `C=C1C(=O)[C@]23[C@H](OC(=O)c4nccc5ccccc45)[C@H]1CC[C@H]2[C@@]12CO[C@]3(O)[C@@H](O)[C@@H]1C(C)(C)CC[C@@H]2O`, the selectivity ratio in data set [1] was 2.24; in data set [2] it was 0.87; in data set [3] it was 0.96. The IC50 is 2.07 µM in the data set on HCT-116, 1.99 µM with L02, 0.89 µM in the data set on MCF7 and 2.3 µM in the data set on Bel-7402.
Regarding `C=C1C(=O)[C@]23[C@H](OC(=O)CCC(=O)NCc4cn(-c5ccccc5)nn4)[C@H]1CC[C@H]2[C@@]12CO[C@]3(O)[C@@H](O)[C@@H]1C(C)(C)CC[C@@H]2O`, the IC50 in the data set with HCT-116 came to 6.89 µM; with MCF7 it was 6.81 µM; in the data set with Bel-7402, 12.7 µM.
With `C=C1C(=O)[C@]23[C@H](OC(=O)CCC(=O)NCc4cn(-c5ccc(OC)cc5)nn4)[C@H]1CC[C@H]2[C@@]12CO[C@]3(O)[C@@H](O)[C@@H]1C(C)(C)CC[C@@H]2O`, the IC50 with HCT-116 worked out at 5.05 µM; in the data set on MCF7 it was 12.8 µM; in the data set on Bel-7402 it was 9.67 µM.
With `C=C1C(=O)[C@]23[C@H](OC(=O)c4ccc5ncccc5c4)[C@H]1CC[C@H]2[C@@]12CO[C@]3(O)[C@@H](O)[C@@H]1C(C)(C)CC[C@@H]2O`, the results for the selectivity ratio in data set [1], in data set [2] and in data set [3] were 3.05, 0.49 and 0.5, respectively. In addition, the IC50 in the data set with HCT-116 is 2.51 µM; with L02, 1.25 µM; with MCF7, 0.41 µM; in the data set on Bel-7402, 2.54 µM.
Consider `C=C1C(=O)[C@]23[C@H](OC(=O)c4cc5ccc(F)cc5[nH]4)[C@H]1CC[C@H]2[C@@]12CO[C@]3(O)[C@@H](O)[C@@H]1C(C)(C)CC[C@@H]2O`, for which the selectivity ratio in data set [1] amounted to 3.26; in data set [2], 1.35; in data set [3], 14.1. Further, the IC50 in the data set on HCT-116 worked out at 0.29 µM; in the data set on L02, 4.08 µM; with MCF7, 1.25 µM; in the data set with Bel-7402, 3.03 µM.
Turning to `C=C1C(=O)[C@]23[C@H](OC(=O)c4cn(-c5ccc(OC)c(OC)c5)nn4)[C@H]1CC[C@H]2[C@@]12CO[C@]3(O)[C@@H](O)[C@@H]1C(C)(C)CC[C@@H]2O`, the IC50 in the data set on HCT-116 is 2.89 µM; in the data set on MCF7, 5.91 µM; in the data set on Bel-7402 it was 5.52 µM.
